Experimental data: ChEMBL document CHEMBL4513216, “Probing the Open Global Health Chemical Diversity Library for Multistage-Active Starting Points for Next-Generation Antimalarials” (ACS Infect Dis, 2020)

Assay: Toxicity liver stage against HepG2, at 10uM
Assay type: cell-based
Design: test concentration 10 uM, cell line HepG2-A16-CD81EGFP
Settings: human, HepG2-A16-CD81EGFP cells; read-out: INHIBITION
Method in brief: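 Uninfected HepG2-A16-CD81EGFP cells, 3 × 10^3 per well, 1536-well, plated on prespotted compound at 10 μM final, parasite-free screening media added to match infected plates; puromycin 10 μM positive, DMSO 0.5% negative; run in parallel with 48 h PbLuc assay at 37 °C, 5% CO2; viability by CellTiter-Glo luminescence, normalized to controls.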

Structure (SMILES)	cytotoxicity at 10 µM [%]
Cc1cccc(SC2CCN(Cc3nc(CC4CC4)no3)CC2)c1	-6.51
CC(=O)N1N=C(COc2ccc(C)cc2)OC1c1ccc(N(C)C)cc1 (stereo unspecified)	-3.33
CC(=O)c1cn(CCC(=O)N[C@@H](CC(C)C)C(=O)O)c2ccccc12	2.1
Cn1ccc2ccc(C(=O)NC3CCOC(C)(C)C3)cc21 (stereo unspecified)	3.13
CN1CCN(C(=O)c2cc3sccc3n2Cc2ccccc2Cl)CC1	2.3
Cc1ccsc1C1CC(=O)Nc2c1cnn2C(C)C (stereo unspecified)	-7.7
COCCN(Cc1ccoc1)C(=O)c1ccccn1	9.24
COCCC1COC2(CCN(C(=O)C3CCC3)CC2)C1 (stereo unspecified)	8.25
O=C(c1ccc[nH]1)N1CCCC2(CCCN2Cc2cccnc2)C1 (stereo unspecified)	3.83
O=C(C1CC1)N1CC[C@H]2[C@@H]1CCC(=O)N2c1ccccc1	10.8
CCS(=O)(=O)NCC1OCCc2cn(CCOC)nc21 (stereo unspecified)	9.43
c1nc2c(c(C3CCOC3)n1)CCN(Cc1ccoc1)CC2 (stereo unspecified)	7.01
COc1ccccc1C1CC(=O)Nc2c1c(=O)[nH]n2C1CCCC1 (stereo unspecified)	-3.85
COc1ccc(Br)c(C(=O)NCC2CCN(C(=O)c3ccoc3)CC2)c1	-21.7
CCn1cc(-c2cc(C(F)(F)F)nn2CCC#N)cn1	3.93
CCCc1nc(N2CCCCC2)c2c(n1)c(C)nn2CC	7.46
CCn1cncc1CN1CCc2nc3sccc3c(=O)n2CC1	-2.55
CCc1ncc(CN2C[C@@H]3C[C@@H](O)CN3C[C@@H]2Cc2ccccc2)cn1	-5.02
O=C1NC2(CCc3ccccc31)CCN(C(=O)c1cccnc1)C2 (stereo unspecified)	5.5
CCS(=O)(=O)N1C[C@@H](O)[C@H](N(C)Cc2ccc(F)cc2)C1	4.54
CC(=O)N1CCC(c2cccc(NC3CCOCC3)n2)CC1	13.3
COc1ccc(C2CNCCN2C(=O)c2cccc3ncccc23)cc1 (stereo unspecified)	-8.73
Cc1nc(C2CCCN(C(C)C)C2)sc1Br (stereo unspecified)	-4.52

Structure (SMILES)	cytotoxicity at 10 µM [%]
c1ccc(CCN2CCCC2c2ccnc(Nc3ncccn3)n2)cc1 (stereo unspecified)	2.14
CNc1cc(C)nc(C2CN(Cc3ccc(C)nc3)CCO2)c1 (stereo unspecified)	-2.29
O=C(Nc1ccccc1)N1CCn2c(nnc2C2CCNCC2)C1	-3.84
CC(C)NC(=O)N1CCC2(CC1)CN(C(=O)NC(C)C)CCO2	11.8
O=C(NCC(O)CO)Nc1cc(Br)ccc1F (stereo unspecified)	1.69
NC(=O)CN(Cc1cccc(Oc2ccccc2)c1)C(=O)C1CC1	4.59
COc1ccc(CNCCc2cccc(C(N)=O)c2)cc1C	-6.81
O=C(COc1ccccc1)NS(=O)(=O)Cc1ccccc1	-12.3
COC(=O)c1cc(NCc2cscn2)ccc1C	5.17
Cn1nc2c(cc1=O)CN(CC(=O)NC1CCCCNC1=O)CC2 (stereo unspecified)	1.9
CS(=O)(=O)c1cccc(Cl)c1C(=O)NCCN1C(=O)CCC1=O	-1.19
CS(=O)(=O)CCCC(=O)Nc1cc(-c2cccc(F)c2F)n[nH]1	4.77
Cc1noc(C)c1CNC(=O)NCCC(=O)N1CCCc2ccccc21	-0.353
CC(C)(C)C(=O)N1CCC(COCc2ccccc2)C1 (stereo unspecified)	12.8
CC(C)c1nc(NC(=O)CCCn2cccc2)n(C)n1	-7.71
Cc1csc(N2CCN(C(=O)c3cc(C4CC4)[nH]n3)CC2)n1	3.34
CC(=O)N(C)C1CCN(C(=O)NCC(C)Cc2cccs2)CC1 (stereo unspecified)	-1.99
Cc1ccccc1C(=O)NC1CCN(c2cnn(C)c2)C1=O (stereo unspecified)	4.19
NS(=O)(=O)CCCNC(=O)C1(c2cccc(Cl)c2)CC1	-4.02
CCOc1ccc(S(=O)(=O)NC(=O)c2c(C)noc2C(C)C)cc1	-3.08
CN(Cc1nccn1C)S(=O)(=O)c1cccc(C#N)c1	15.1
O=C(NCCNc1ncccn1)c1scnc1Cl	-3.11
CC(C#N)(NC(=O)COc1ccccc1Br)C1CC1 (stereo unspecified)	7.45

Structure (SMILES)	cytotoxicity at 10 µM [%]
CC1c2cccn2CCN1S(=O)(=O)N1CCCCCC1 (stereo unspecified)	-2.3
CN(CCCc1cc(-c2ccccc2)n[nH]1)C(=O)CCCn1cncn1	-147
CC(C)CCNC(=O)CCc1ccnc2ccccc12	-0.69
COc1ccc(CNC(C)c2cn[nH]c2C)cc1 (stereo unspecified)	6.1
CC(C)Cn1cnc(S(=O)(=O)NCCc2nnc3ccccn23)c1	6.48
COc1ccc(CN2CCN(c3ncc(Cl)cn3)CC2)cc1	-4.86
CCc1ccc(Cn2nccc2NC(=O)C2CCS(=O)(=O)C2)cc1 (stereo unspecified)	-1.32
O=C(NS(=O)(=O)c1cccc(F)c1)c1ccccc1F	9.39
Cn1c(N)nnc1SCC1OCCc2ccccc21 (stereo unspecified)	0.355
CC(=O)c1ccc(CNC(=O)c2cc(C#N)cn2C)nc1C	5.44
Cc1cnn(CCNCc2csc(C)n2)c1	5.79
CC(C)c1noc(CCC(=O)NC(C)c2nnc3n2CCCCC3)n1 (stereo unspecified)	-4.35
Cc1cc(CNC(=O)NC(C)c2ccncc2)no1 (stereo unspecified)	-13.5
Cc1c(C(=O)NC(C)C(C)C)nnn1-c1cccc2c1CCN(C)C2 (stereo unspecified)	-9.03
CCN1CC(C(=O)NCc2ccc3c(c2)nc(C)n3C)CCC1=O (stereo unspecified)	-6.9
CN(Cc1ccoc1)C(=O)C1(Oc2ccc(Cl)cc2)CCNCC1	5.73
O=C(NCCOCCO)c1cnc(-c2ccccc2)nc1O	0.701
O=C(CCCc1cn[nH]c1)N1C[C@H](CO)C[C@H](CN2CCCC2)C1	-10.2
CN1CCN(Cc2c[nH]cn2)CC12CCC(=O)N(CC1CC1)CC2 (stereo unspecified)	2.98
Cc1ccc(OCc2occc2C(=O)N2CCCCC(N)C2)cc1 (stereo unspecified)	-8.84
OCCC1CN(c2nc(-c3ccncc3)nc3c2CCNCC3)CCO1 (stereo unspecified)	5.05
CN(C)S(=O)(=O)N1CCCC(c2nccn2Cc2cccnc2)C1 (stereo unspecified)	4.61
COc1cnc(CN2CCN(CC(C)C)C(=O)C2C)cc1O (stereo unspecified)	3.28

Structure (SMILES)	cytotoxicity at 10 µM [%]
O=C(CCn1cc(Cl)cn1)N1CCN(CCOc2ccccc2)CC1	4.92
CCn1c(N)nc2cc(C(=O)NCCCc3ccccn3)cnc21	-7.38
COc1c(F)cccc1C(=O)NC(C)c1cnn(C)c1 (stereo unspecified)	24.5
CC(C)Oc1ccccc1-c1cc(CN)ccc1F	-2.69
CN1CCCC(CCC(=O)N2CCc3onc(C(=O)N(C)C)c3C2)C1 (stereo unspecified)	-11
CNc1ncc(C(=O)N2CC[C@@](O)(C3CCOCC3)[C@H](C)C2)cn1	4.56
CSCc1noc(C2CCC(=O)N(CCCN3CCCC3=O)C2)n1 (stereo unspecified)	3.59
Cc1cc(C)n(CC(C)NC(=O)c2cc(CN3CCC(O)CC3)on2)n1 (stereo unspecified)	0.873
NC(=O)c1cnc2n1CCN(C(=O)c1ccc(-c3cc[nH]n3)cc1)C2	-2.79
CSc1ccccc1C(=O)N1CCOC(CCN(C)C)C1 (stereo unspecified)	7.46
Cc1cc2[nH]c(CN3CCOC(Cc4ccccc4)C3)cc(=O)n2n1 (stereo unspecified)	-24.1
Cn1c(CN2CCC(O)CC2)nnc1C1CCCN(C(=O)C2CNC2)C1 (stereo unspecified)	3.19
O=C1CCc2ccccc2N1CCCn1cnnn1	3.92
O=C(CCCc1cn[nH]c1)N1C[C@@H](CN2CCCC2)C[C@H](CO)C1	-8.96
O=C(CCS(=O)(=O)c1ccccc1)NC1CCOC2(CCOCC2)C1 (stereo unspecified)	7.56
Cc1nc(O)cc(CNC(=O)CC[C@@H]2CCCN3CCCC[C@H]23)n1	1.87
CCN(Cc1noc(CC(C)C)n1)Cc1ccccc1OCC(=O)O	-49
COc1cccc(F)c1-c1c[nH]c(C)n1	-0.654
c1cncc(NCCCNC2CCSC2)c1 (stereo unspecified)	-3.62
COCc1nc(CNC2CCC3(CCNCC3)CC2)no1	-3.13
CC(C)c1nc(N2CCN3CCCC3C2)c2cnn(C)c2n1 (stereo unspecified)	-11.9
CCn1ncnc1C1CC(=O)NCc2nc3ccccn3c21 (stereo unspecified)	-12.2
Cc1ncc(-c2nc3cc(S(=O)(=O)N4CCCC4)ccc3n2C)cn1	-21

Structure (SMILES)	cytotoxicity at 10 µM [%]
Cc1cnc(N2CCCC3(CCCN(C)C3)C2)nc1 (stereo unspecified)	-11.8
CCC(CC)C(=O)NS(=O)(=O)c1ccc(C#N)cc1C(F)(F)F	-15.9
COCc1nc(C(=O)NS(=O)(=O)c2c(C)c(C)cc(C)c2C)cs1	-8.01
COc1ccc(F)cc1C(C)NC(=O)NCCCn1cncn1 (stereo unspecified)	-17.8
Cc1ccc(NC2CCN(C(=O)c3cccc4cccnc34)CC2)nn1	-8.31
O=C(COc1ccc(C(F)(F)F)cc1)N1CCOCC1c1ncon1 (stereo unspecified)	-12.5
OCCN1CCN(CC(O)c2ccc(OC(F)(F)F)cc2)CC1 (stereo unspecified)	-20.8
Cc1ccccc1CCC(=O)N1CCCC(c2cc(C(N)=O)[nH]n2)C1 (stereo unspecified)	-11.3
c1csc(-c2nc(CN3CCn4c(nnc4C4CC4)C3)co2)c1	7.17
Cc1ccc(NC2CCN(C(=O)c3cc(C(N)=O)cs3)CC2)nn1	2.94
COc1c(C2CCCN2C(=O)c2ccc3cc[nH]c3c2)c(C)nn1C (stereo unspecified)	-2.74
CNC(=O)CN1CCO[C@H]2CN(C(=O)c3ccncc3F)C[C@H]21	-155
O=C(c1ccncc1)N1CC[C@@H]2[C@@H](CC1)OCCN2c1cccnc1	8.25
O=C(CO[C@@H]1CC[C@H]2[C@H]1OCCN2CC1CCOCC1)N1CCCC1	-11.6
CC(C)CN1CCS(=O)(=O)[C@@H]2CCN(S(=O)(=O)C3CC3)CC[C@@H]21	7.8
CN(C)[C@H]1COC[C@@H]2CN(Cc3ccc4c(c3)OCO4)C[C@@H]21	4.2
Cc1cc(CN2C[C@@H]3CN(C(=O)c4ccco4)CCO[C@@H]3C2)no1	-141
O=c1c2c[nH]c(N3CCC(O)CC3)nc-2cn1Cc1cccc(F)c1	20.6
O=c1[nH][nH]c2cn(-c3ccc(Cl)cc3)c(=O)n12	6.45
